# How the values were obtained:
# Mus musculus [1] = test: Antidepressant activity in mouse assessed as decrease in immobility at 50 mg/kg, po administered 30 mins prior to testing by tail suspension test relative to vehicle control; format: functional; design: scale not given: the % may be the effect or the level left
# Procedure, shortened: (§1)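 Oral doses of 10–50 mg/kg (three doses) were given once, 30 min before testing. Mice were hung by adhesive tape 1 cm from the tail tip, 75 cm above the tabletop. Immobility was recorded for 5 min, scored blind, 10–12 mice per group, against vehicle controls. One-way ANOVA with Scheffe post hoc test; p<0.05 significant.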
# [2] = molecular target: 5-hydroxytryptamine receptor 1B (Homo sapiens) (UniProt P28222); test: Displacement of [I125]CYP from 5HT1B receptor at 10 uM
# Procedure, shortened: (§2)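 Radioligand binding panel run by a contract lab (CEREP). Percent inhibition of specific radioligand binding was measured at a single primary test concentration of 10.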
# [3] = molecular target: T1, Muscarinic acetylcholine receptor M2 (Homo sapiens) (UniProt P08172); test: Displacement of [3H]AF-DX384 from M2 receptor at 10 uM; procedure, shortened: as §2
# T1 sequence (whole entry): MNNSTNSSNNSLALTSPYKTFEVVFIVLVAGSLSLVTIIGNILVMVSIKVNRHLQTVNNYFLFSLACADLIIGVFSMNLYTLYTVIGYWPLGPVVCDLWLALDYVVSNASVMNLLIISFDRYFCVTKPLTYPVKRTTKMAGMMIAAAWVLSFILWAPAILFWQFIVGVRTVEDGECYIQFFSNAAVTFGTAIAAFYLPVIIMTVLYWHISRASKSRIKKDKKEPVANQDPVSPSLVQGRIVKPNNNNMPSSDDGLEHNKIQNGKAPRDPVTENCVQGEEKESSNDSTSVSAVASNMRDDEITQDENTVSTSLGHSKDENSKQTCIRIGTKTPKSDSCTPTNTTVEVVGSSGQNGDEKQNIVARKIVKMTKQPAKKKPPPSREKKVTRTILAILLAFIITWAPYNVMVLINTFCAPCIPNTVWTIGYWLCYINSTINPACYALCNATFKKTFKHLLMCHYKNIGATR
# D(1A) dopamine receptor [4] = molecular target: T2, D(1A) dopamine receptor (Homo sapiens, UniProt P21728); test: Displacement of [3H]SCH23390 from dopamine D1 receptor at 10 uM; procedure, shortened: as §2
# [5] = molecular target: Beta-2 adrenergic receptor (Homo sapiens) (UniProt P07550); test: Displacement of [3H](-)CGP12177 beta2 adrenergic receptor at 10 uM; procedure, shortened: as §2
# Mus musculus [6] = test: Antidepressant activity in mouse assessed as decrease in immobility at 20 mg/kg, po administered 30 mins prior to testing by tail suspension test relative to vehicle control; format: functional; design: scale not given: the % may be the effect or the level left; procedure, shortened: as §1
# [7] = molecular target: 5-hydroxytryptamine receptor 6 (Homo sapiens) (UniProt P50406); test: Displacement of [3H]LSD from human recombinant 5HT6 receptor expressed in HEK293 cells at 10 uM after 60 mins by liquid scintillation counting; format: cell-based; procedure, shortened: as §2
# [8] = molecular target: 5-hydroxytryptamine receptor 2B (Homo sapiens) (UniProt P41595); test: Displacement of [3H]Mesulergine from human recombinant 5HT2B receptor expressed in CHO cells at 10 uM after 30 mins by liquid scintillation counting; format: cell-based; procedure, shortened: as §2
# [9] = molecular target: D(2) dopamine receptor (Homo sapiens) (UniProt P14416); test: Displacement of [3H]Methylspiperone from dopamine D2 receptor at 10 uM; procedure, shortened: as §2
# [10] = molecular target: T3, Muscarinic acetylcholine receptor M1 (Homo sapiens) (UniProt P11229); test: Displacement of [3H]pirenzepine from human recombinant M1 receptor expressed in CHO cells at 10 uM after 60 mins by liquid scintillation counting; format: cell-based; procedure, shortened: as §2
# T3 sequence (whole entry): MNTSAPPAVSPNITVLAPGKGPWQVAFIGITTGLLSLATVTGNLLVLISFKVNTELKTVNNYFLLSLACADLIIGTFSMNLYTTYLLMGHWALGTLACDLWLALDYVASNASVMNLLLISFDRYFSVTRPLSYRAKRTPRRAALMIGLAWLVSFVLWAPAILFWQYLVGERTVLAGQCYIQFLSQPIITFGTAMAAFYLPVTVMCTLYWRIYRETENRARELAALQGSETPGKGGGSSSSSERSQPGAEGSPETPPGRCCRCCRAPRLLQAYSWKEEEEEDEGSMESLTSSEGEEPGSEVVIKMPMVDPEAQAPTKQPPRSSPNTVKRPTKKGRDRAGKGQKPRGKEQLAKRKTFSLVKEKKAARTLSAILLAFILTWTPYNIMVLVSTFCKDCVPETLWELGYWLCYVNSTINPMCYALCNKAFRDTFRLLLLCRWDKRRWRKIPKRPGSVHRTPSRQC
# [11] = molecular target: 5-hydroxytryptamine receptor 5A (Homo sapiens) (UniProt P47898); test: Displacement of [3H]LSD from 5HT5A receptor at 10 uM; procedure, shortened: as §2
# D(1A) dopamine receptor [12] = molecular target: T2, D(1A) dopamine receptor; test: Displacement of [3H]SCH23390 from dopamine D1 receptor
# Procedure, shortened: (§3)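 A primary screen at a single concentration was run first; compounds giving >80% inhibition of radioligand binding went on to full concentration–response curves to obtain IC50 (CEREP contract assay).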
# [13] = AUC (0 to infinity) in Sprague-Dawley rat at 10 mg/kg, po; format: ADME, organism-based; design: time infinity, dose 10 mg/kg, route oral; conditions: plasma
# Procedure, shortened: (§4)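 Male SD rats, three per group, fasted overnight until 6 h post-dose, received a single oral dose of 10 mg/kg. Heparinized blood was drawn at 5, 15 and 30 min and at 1, 2, 4, 6, 8, 12 and 24 h. Plasma was frozen and analysed by LC/MS/MS for Cmax, Tmax, terminal t1/2 and AUC0-inf.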
# [14] = AUC (0 to infinity) in Sprague-Dawley rat at 1 mg/kg, iv; format: ADME, organism-based; design: time infinity, dose 1 mg/kg, route intravenous; conditions: plasma
# Procedure, shortened: (§5)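 Male SD rats, three per group, fasted overnight until 6 h after dosing, were given a single 1 mg/kg iv dose into the femoral vein. Blood was sampled at 5, 15 and 30 min and at 1, 2, 4 and 6 h. Plasma was stored frozen and assayed by LC/MS/MS.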
# [15] = Cmax in Sprague-Dawley rat at 1 mg/kg, iv; format: ADME, organism-based; design: dose 1 mg/kg, route intravenous; conditions: in vivo; procedure, shortened: as §5
# [16] = molecular target: Adrenergic receptor alpha-1 (Rattus norvegicus, UniProt P15823+P23944+P43140); test: Displacement of [3H]Prazosin from rat alpha1 adrenergic receptor after 60 mins by liquid scintillation counting; procedure, shortened: as §3
# [17] = Cmax in Sprague-Dawley rat at 10 mg/kg, po; format: ADME, organism-based; design: dose 10 mg/kg, route oral; conditions: in vivo; procedure, shortened: as §4
# [18] = Elimination half life in Sprague-Dawley rat at 10 mg/kg, po; format: ADME, organism-based; design: dose 10 mg/kg, route oral; conditions: in vivo, read-out: beta t1/2 (converted); procedure, shortened: as §4
# [19] = Tmax in Sprague-Dawley rat at 10 mg/kg, po; format: ADME, organism-based; design: dose 10 mg/kg, route oral; conditions: in vivo; procedure, shortened: as §4
# [20] = Oral bioavailability in Sprague-Dawley rat at 10 mg/kg; format: ADME, organism-based; conditions: in vivo
# Procedure, shortened: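 Bioavailability in male SD rats (n=3 per group, fasted overnight to 6 h post-dose) came from a 10 mg/kg oral dose and a 1 mg/kg iv dose via the femoral vein. Plasma drug levels over time were measured by LC/MS/MS.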
# [21] = Elimination half life in Sprague-Dawley rat at 1 mg/kg, iv; format: ADME, organism-based; design: dose 1 mg/kg, route intravenous; conditions: in vivo, read-out: beta t1/2 (converted); procedure, shortened: as §5
# Chain of 5-hydroxytryptamine receptor 6 (Homo sapiens) (P50406 whole entry): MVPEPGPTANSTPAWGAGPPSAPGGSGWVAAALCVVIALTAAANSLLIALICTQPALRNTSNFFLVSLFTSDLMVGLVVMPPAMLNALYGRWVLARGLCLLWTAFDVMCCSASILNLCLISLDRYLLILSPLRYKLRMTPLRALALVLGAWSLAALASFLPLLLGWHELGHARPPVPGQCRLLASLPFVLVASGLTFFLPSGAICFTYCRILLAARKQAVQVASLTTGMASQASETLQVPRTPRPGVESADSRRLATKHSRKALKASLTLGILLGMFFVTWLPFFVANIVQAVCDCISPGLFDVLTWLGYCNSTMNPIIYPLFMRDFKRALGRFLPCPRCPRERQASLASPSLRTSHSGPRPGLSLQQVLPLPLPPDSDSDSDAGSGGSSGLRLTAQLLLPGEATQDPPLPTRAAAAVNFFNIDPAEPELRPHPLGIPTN
# Chain of 5-hydroxytryptamine receptor 5A (Homo sapiens) (P47898 whole entry): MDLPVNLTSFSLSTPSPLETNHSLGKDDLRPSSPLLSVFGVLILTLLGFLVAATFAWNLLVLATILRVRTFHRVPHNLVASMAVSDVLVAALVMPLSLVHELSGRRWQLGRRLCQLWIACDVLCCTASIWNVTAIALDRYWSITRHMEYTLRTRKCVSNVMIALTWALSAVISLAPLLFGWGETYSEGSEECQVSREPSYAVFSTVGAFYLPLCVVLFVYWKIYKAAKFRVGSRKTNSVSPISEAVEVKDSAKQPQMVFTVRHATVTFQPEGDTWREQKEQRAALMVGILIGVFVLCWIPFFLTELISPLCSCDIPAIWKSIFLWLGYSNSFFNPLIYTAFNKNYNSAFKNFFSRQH
# Chain of 5-hydroxytryptamine receptor 1B (Homo sapiens) (P28222 whole entry): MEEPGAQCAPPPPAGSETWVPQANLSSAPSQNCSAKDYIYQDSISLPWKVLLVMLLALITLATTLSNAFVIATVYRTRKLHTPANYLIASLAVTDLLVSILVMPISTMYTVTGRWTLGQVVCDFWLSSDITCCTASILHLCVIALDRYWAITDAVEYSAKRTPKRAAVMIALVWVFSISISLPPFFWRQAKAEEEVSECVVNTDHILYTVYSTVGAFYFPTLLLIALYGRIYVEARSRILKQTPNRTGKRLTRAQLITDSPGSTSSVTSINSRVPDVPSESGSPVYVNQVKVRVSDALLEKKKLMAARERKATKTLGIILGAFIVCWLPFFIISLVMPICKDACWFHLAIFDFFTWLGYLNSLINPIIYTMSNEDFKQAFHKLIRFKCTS
# Chain of Beta-2 adrenergic receptor (Homo sapiens) (P07550 whole entry, looked up): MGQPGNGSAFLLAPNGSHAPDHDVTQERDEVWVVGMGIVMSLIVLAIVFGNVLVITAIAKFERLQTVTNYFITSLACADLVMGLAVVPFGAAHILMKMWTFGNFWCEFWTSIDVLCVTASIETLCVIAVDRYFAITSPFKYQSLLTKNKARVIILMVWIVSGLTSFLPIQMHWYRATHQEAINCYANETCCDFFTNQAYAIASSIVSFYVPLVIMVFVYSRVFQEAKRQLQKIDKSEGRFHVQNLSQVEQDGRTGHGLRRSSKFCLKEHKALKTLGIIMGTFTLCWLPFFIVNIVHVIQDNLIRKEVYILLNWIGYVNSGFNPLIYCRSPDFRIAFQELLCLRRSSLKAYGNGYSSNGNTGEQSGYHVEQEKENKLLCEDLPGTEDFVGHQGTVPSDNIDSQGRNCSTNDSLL
# T2 sequence (P21728 whole entry): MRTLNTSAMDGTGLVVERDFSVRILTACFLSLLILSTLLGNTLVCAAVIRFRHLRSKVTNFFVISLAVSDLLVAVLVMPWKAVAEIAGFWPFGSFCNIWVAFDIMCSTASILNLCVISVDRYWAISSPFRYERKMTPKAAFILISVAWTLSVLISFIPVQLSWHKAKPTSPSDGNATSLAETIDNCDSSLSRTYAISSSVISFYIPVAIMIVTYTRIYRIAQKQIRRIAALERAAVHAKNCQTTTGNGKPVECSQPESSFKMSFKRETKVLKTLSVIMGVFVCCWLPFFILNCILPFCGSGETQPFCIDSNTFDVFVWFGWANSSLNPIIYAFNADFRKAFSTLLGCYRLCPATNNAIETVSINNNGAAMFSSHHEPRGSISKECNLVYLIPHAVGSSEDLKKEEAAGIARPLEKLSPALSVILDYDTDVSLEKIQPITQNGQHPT
# Chain of D(2) dopamine receptor (Homo sapiens) (P14416 whole entry): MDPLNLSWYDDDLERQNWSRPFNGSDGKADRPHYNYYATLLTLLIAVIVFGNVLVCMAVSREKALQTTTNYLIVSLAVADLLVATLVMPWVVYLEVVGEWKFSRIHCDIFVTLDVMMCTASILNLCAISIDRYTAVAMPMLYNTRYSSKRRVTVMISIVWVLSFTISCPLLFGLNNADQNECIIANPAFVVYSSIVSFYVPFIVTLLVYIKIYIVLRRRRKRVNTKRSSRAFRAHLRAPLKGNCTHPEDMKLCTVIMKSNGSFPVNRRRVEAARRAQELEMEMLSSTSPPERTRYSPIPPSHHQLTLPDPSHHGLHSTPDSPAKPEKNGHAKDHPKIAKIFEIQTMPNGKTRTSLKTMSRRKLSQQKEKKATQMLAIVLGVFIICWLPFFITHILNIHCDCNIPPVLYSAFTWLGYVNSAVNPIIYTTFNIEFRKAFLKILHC
# Chain of 5-hydroxytryptamine receptor 2B (Homo sapiens) (P41595 whole entry): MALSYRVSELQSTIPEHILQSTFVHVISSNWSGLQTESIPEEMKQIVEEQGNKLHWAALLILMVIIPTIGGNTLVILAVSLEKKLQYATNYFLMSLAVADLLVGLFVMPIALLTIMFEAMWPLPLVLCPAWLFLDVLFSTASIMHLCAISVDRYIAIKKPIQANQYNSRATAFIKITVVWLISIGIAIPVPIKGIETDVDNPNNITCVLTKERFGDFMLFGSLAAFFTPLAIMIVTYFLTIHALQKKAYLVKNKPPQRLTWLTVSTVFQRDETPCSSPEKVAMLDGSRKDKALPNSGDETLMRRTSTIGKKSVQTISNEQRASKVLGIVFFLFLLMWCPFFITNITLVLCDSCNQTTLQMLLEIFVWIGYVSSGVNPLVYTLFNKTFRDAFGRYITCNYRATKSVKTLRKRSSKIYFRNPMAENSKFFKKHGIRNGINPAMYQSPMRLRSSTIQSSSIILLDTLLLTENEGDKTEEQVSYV
inhibition [2],inhibition [3],inhibition (D(1A) dopamine receptor [4]),inhibition [5],inhibition [7],inhibition [8],inhibition [9],inhibition [10],inhibition [11],AUC(0-inf) [13],AUC(0-inf) [14],Cmax [15],Cmax [17],half-life [18],Tmax [19],bioavailability [20],half-life [21],Structure (SMILES),Activity (Mus musculus [1]),Activity (Mus musculus [6]),also measured
0.6%,7.9%,33.3%,62.3%,1.9%,33.5%,31.4%,10.7%,–,–,–,–,–,–,–,–,–,OC(CCN1CC=C(Cc2ccccc2)CC1)c1ccc(Cl)c(Cl)c1 (racemic),35%,51%,–
–,6.5%,85.6%,16.7%,53.7%,6.1%,10.8%,31.2%,0.2%,–,–,–,–,–,–,–,–,OC(CCN1CC=C(Cc2ccccc2)CC1)c1cc2ccccc2s1 (racemic),34%,21%,IC50 (D(1A) dopamine receptor [12]): 9.65 µM
9.7%,16.5%,47.9%,14.7%,14.8%,4.9%,19.2%,34.2%,41.6%,5440 ng·h/mL,1230 ng·h/mL,750 ng/mL,897 ng/mL,2.9 h,0.7 h,44.1%,2.3 h,OC(CCN1CCC(O)(Cc2ccccc2)CC1)c1ccc(Cl)c(Cl)c1 (racemic),64%,42%,IC50 [16]: 8 µM
6.5%,3.7%,35.6%,49.8%,16.8%,14.5%,4.3%,4.3%,33.5%,5720 ng·h/mL,1020 ng·h/mL,653 ng/mL,923 ng/mL,3.5 h,0.5 h,55.8%,2.5 h,OC(CCN1CC=C(Cc2ccccc2)CC1)c1csc2ccccc12 (racemic),64%,51%,–
10.2%,12.9%,27.1%,28.5%,-0.9%,–,-0.5%,57.8%,–,–,–,–,–,–,–,–,–,COc1ccc2cc(C(O)CCN3CC=C(Cc4ccccc4)CC3)ccc2c1Cl (racemic),57%,42%,–
